Bioassay records as filed in PubChem BioAssay.
This is a sample that favours compounds with a hit; in the whole collection about 5.6% have one here.
aDG glyco up: activators of alpha-DG glycosylation, primary screen, uHTS, Pro5-aDG cells, AlphaScreen; alpha-DG glycosylation AlphaScreen (IIH6); 0% Pro5, 100% B10-LARGE cell signal; activation, % at 10 µM; actives 0.22% (n = 360,000); AID 624168, 2012;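 active means activation of at least 8% versus controls, or a plate z-score of at least 8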;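 further: Pro5 are CHO cells carrying HIG-tagged alpha-DG that lacks glycosylation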
CHOP inhibitor: inhibitors of CHOP promoter induction, primary screen, cell-based, unfolded protein response, luciferase reporter. CHO-K1 CHOP-promoter luciferase, tunicamycin-induced, 15-18 h. inhibition, % at 10 µM. actives 3.8% (n = 220,000). AID 2732, 2010;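 active means compounds that reduced the stress-induced luciferase reporter signal by more than about 70% of percent inhibition, limit read from the data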
GRIN3A LBD mod: binders of NR3A ligand-binding domain, primary screen, biophysical, differential scanning fluorimetry, uHTS; actives 2.5% (n = 340,000); AID 1259313, 2017; Glutamate receptor ionotropic, NMDA 3A (GRIN3A) ligand-binding domain; Tm shift relative to glycine control, % at 25 µM; NR3A LBD differential scanning fluorimetry, Tm shift; 0% = protein alone, 100% = glycine-bound protein;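 active means melting temperature shift of at least 10% of the positive control shift, at one fixed dose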
CHOP UPR activ: activators of apoptotic CHOP UPR arm, primary screen, cell-based, CHO-CHOP luciferase reporter, luminescence, uHTS. UPR activation; percent of tunicamycin response over DMSO baseline. activation, % at 10 µM. actives 0.34% (n = 330,000);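 active means at 10 µM dose, activation of 40% or more, normalized to positive control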
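System: CHO CHOP reporter cells. Amount: 500 cells per well. Buffer or medium: F12 medium, 10% FBS. Compound dosing: one dose, 10 µM in 0.5% DMSO. Incubation: 6 h compound exposure at 37 °C after overnight seeding. Technique: Steady-Glo luciferase luminescence. Benchmarks: tunicamycin and DMSO controls.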
XBP1 UPR activ: activators of adaptive XBP1 UPR arm, primary screen, cell-based, CHO-XBP1 luciferase reporter, luminescence, uHTS. AID 463104, 2010. activation, % at 20 µM. IRE1-XBP1 UPR activation; percent of tunicamycin response, DMSO as zero. actives 0.33% (n = 330,000);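 active means versus positive control, 20 µM dose yields 30% or more activation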
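Test system: CHO-XBP1 luciferase reporter cells | Buffer or medium: Serum-containing F12 medium, 10% FBS | Schedule: 6 h compound exposure at 37 °C, 5% CO2 | Detection: Steady-Glo luciferase glow luminescence, 10 min after reagent addition | Read-out basis: Activation, % of tunicamycin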
MPTP inh: mitochondrial permeability transition pore inhibitors, primary screen, biochemical, isolated mouse mitochondria, absorbance; Ca2+ swelling absorbance, 30 min; inhibition, % at 10 µM; actives 1.4% (n = 360,000); AID 602449, 2012;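 active means inhibition of 50% or more, scaled per plate between neutral and stimulator controls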
XBP1 UPR conf: IRE1-XBP1 UPR arm activators, confirmation, cell-based, CHO-XBP1 luciferase reporter, luminescence, single concentration; shares compounds with XBP1 UPR activ; actives 63% (n = 1,000); activation, % at 20 µM;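 active means reporter signal at least 30% of the positive control's activation in two or more of four replicate wells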
Of the large screens only hits and unclear results are named; the others gave an inactive call (follow-up assays come after a bar, where shown).

Cc1ccc(S(=O)(=O)c2cc3c(=O)n4cccc(C)c4nc3n(Cc3ccncc3)c2=N)cc1	GRIN3A LBD mod 11, XBP1 UPR activ 49 (no result: CHOP inhibitor) | XBP1 UPR conf inactive
CC(=O)Nc1ccc(S(=O)(=O)Nc2nc3ccccc3nc2Nc2ccc(O)c(C(=O)O)c2)cc1	none (no result: CHOP inhibitor)
CC(C)(C)c1ccc(C(=O)Nc2ccc(O)c3c(=O)cc(-c4cccc(Cl)c4)oc23)cc1	XBP1 UPR activ 55 | XBP1 UPR conf 52
CCC(=O)Nc1ccc(NC(=O)CSc2nc3cc4c(cc3cc2C)CCC4)cc1	CHOP inhibitor 94, XBP1 UPR activ 50 | XBP1 UPR conf 40
COCCCNCC1C(Oc2ccc(Cl)cc2)C(=O)N1c1ccccc1C (stereo not given)	XBP1 UPR activ 36 | XBP1 UPR conf inactive
Cc1csc(CNc2ncnc3ccc(-c4cccc(Cl)c4)cc23)c1	none (no result: CHOP inhibitor)
CC(=O)Nc1nc2cc3c(cc2s1)OCO3	none
O=C(CN1C(=O)/C(=C/c2ccc(Cl)cc2)SC1=S)NC1C=CS(=O)(=O)C1 (stereo not given)	XBP1 UPR activ 44 (no result: CHOP inhibitor) | XBP1 UPR conf inactive
Cc1ccc(CNS(=O)(=O)c2ccc(-n3cnnn3)c(C)c2)cc1	none (no result: CHOP inhibitor)
O=[N+]([O-])c1ccccc1/C=C/C=N/n1c(-c2cc(-c3ccccc3)n[nH]2)n[nH]c1=S	XBP1 UPR activ 39 | XBP1 UPR conf inactive
Nc1ccc(NC(=O)c2ccccc2)c2c1C(=O)c1ccccc1C2=O	XBP1 UPR activ 32 | XBP1 UPR conf inactive
O=C(N=Nc1c(O)n(C2OC(=O)c3ccccc32)c2ccccc12)c1ccc(O)cc1 (stereo not given)	CHOP inhibitor 78, XBP1 UPR activ 105 | XBP1 UPR conf inactive
CC(=O)Nc1c(C(=O)c2ccc(F)cc2)oc2ccccc12	none
COc1ccc(-c2sc3ccccc3c2-c2ccc(OCCN(C)C)cc2)cc1	XBP1 UPR activ 44 (no result: CHOP inhibitor) | XBP1 UPR conf 58
Oc1ccc(NC(=S)Nc2ccccc2)cc1	none
Cc1ccc(NC(=O)c2cc(S(=O)(=O)N(C)C)ccc2N2CCCC2)cc1F	XBP1 UPR activ 39 (no result: CHOP inhibitor) | XBP1 UPR conf 64
Cc1c(CCOC(=O)C23CC4(C)CC(C)(CC(C)(C4)C2)C3)sc[n+]1CC(=O)c1ccccc1	XBP1 UPR activ 40 | XBP1 UPR conf 65
Cc1ccc(-n2[nH]c(C)c(/C=N/c3ccccn3)c2=O)cc1	none
N#Cc1ccc(C(=O)Nc2cc(S(=O)(=O)N3CCCC3)ccc2OCC(F)(F)F)cc1	none
Cc1cccc(NC(=O)c2cc(NC(=O)c3ccccc3)ccc2N2CCCCC2)c1	none
CC1=CC(C)(C)n2c(O)c(N=NC(N)=S)c3cc(C)cc1c32	XBP1 UPR activ 31 | XBP1 UPR conf inactive
O=C(CSc1nnc(SCc2ccccc2)s1)N/N=C/c1ccc(Cl)cc1Cl	none
O=C(Nc1ccc(O)c2c(=O)cc(-c3cccc(Cl)c3)oc12)c1cccc(Cl)c1	XBP1 UPR activ 73 | XBP1 UPR conf 70
Cc1ccccc1OCc1nc2ccccc2c(=O)n1N	none
O=C1NC(Cc2ccccc2)c2nc3cc(Cl)ccc3c(=O)n2-c2ccccc21 (stereo not given)	none (no result: aDG glyco up, CHOP inhibitor, GRIN3A LBD mod, MPTP inh)
COCCNCC(=O)Nc1ccc(OC(F)(F)F)cc1	none
FC(F)(F)c1nc2ccccc2n2c(-c3ccc(Cl)cc3)nnc12	XBP1 UPR activ 47 | XBP1 UPR conf 54
Cc1ccc(C)c(S(=O)(=O)NCC(=O)Nc2sc3c(c2C(N)=O)CCC(C)C3)c1 (stereo not given)	XBP1 UPR activ 32 | XBP1 UPR conf inactive
CNc1ncnc2c1ncn2[C@H]1CN(Cc2cccs2)C[C@@H](CO)O1	none (no result: CHOP inhibitor, GRIN3A LBD mod, CHOP UPR activ, XBP1 UPR activ)
CC(C)c1cc(C(=O)Nc2cc(Cl)ccc2O)no1	none (no result: CHOP inhibitor)
Cc1ccc(C)c(OCCC(=O)Nc2cccc(S(=O)(=O)N3CCCCC3)c2)c1	none (no result: CHOP inhibitor)
Cc1cc(C(=O)N/N=C/c2ccc(-c3cccc(Br)c3)o2)n[nH]1	GRIN3A LBD mod 15, XBP1 UPR activ 32 | XBP1 UPR conf inactive
CC(=O)Nc1ccc(C(=O)CN2C(=O)NC3(CCOc4ccccc43)C2=O)c(F)c1 (stereo not given)	none (no result: CHOP inhibitor)
COc1cc(-c2nc(CCNC(=O)c3ccco3)cs2)cc(OC)c1OC	none (no result: CHOP inhibitor)
CCOc1cc(CNC(C)(C)CO)cc(Br)c1OCc1ccc(Cl)cc1Cl	CHOP inhibitor 92, XBP1 UPR activ 83 | XBP1 UPR conf 100
Cc1c(NC(=O)CSc2ccc(Cl)cc2)cccc1-c1nc2cc(Cl)ccc2o1	GRIN3A LBD mod 18, XBP1 UPR activ 42 | XBP1 UPR conf 59
CC(CN1CCCCC1)OC(=O)c1ccc(Cl)cc1 (stereo not given)	XBP1 UPR activ 34.8 | XBP1 UPR conf inactive
CC(C)(C)c1cc(-c2nc(N)nc(N)n2)c(O)c(C(C)(C)C)c1	XBP1 UPR activ 58 (no result: CHOP inhibitor) | XBP1 UPR conf 30
COc1ccc([N+](=O)[O-])cc1COc1ccc2c(-c3ccccc3)cc(=O)oc2c1	XBP1 UPR activ 48 | XBP1 UPR conf 143
CC1CCc2c(sc(NC(=O)CCc3nc4ccccc4c(=O)[nH]3)c2C#N)C1 (stereo not given)	XBP1 UPR activ 169 (no result: CHOP inhibitor) | XBP1 UPR conf 198
Nc1nc(Nc2ccccc2)nc(NC2CCCCC2)c1[N+](=O)[O-]	XBP1 UPR activ 43 (no result: CHOP inhibitor) | XBP1 UPR conf 35
CCCn1c(=O)n(C)c(=O)c2c(SCC(=O)Nc3cc(C)on3)nc(C(C)(C)C)nc21	none (no result: CHOP inhibitor)
COc1ccc(/C=N/NC(=O)c2cc3c(OC)ccc(OC)c3[nH]2)cc1O	XBP1 UPR activ 32 (no result: CHOP inhibitor) | XBP1 UPR conf inactive
CCOC(=O)/C=c1\s/c(=C\c2ccc(C)cc2)c(=O)n1CC(=O)NCc1ccco1	XBP1 UPR activ 55 | XBP1 UPR conf inactive
Cc1c(O)ccc2c(CN3CCN(Cc4ccccc4)CC3)cc(=O)oc12	none (no result: CHOP inhibitor)
